The source made the active and inactive calls. The calls are words filed in the database; no cut-off is given here.
Columns and labels:
MDA-MB-361 [1] = assay: Growth inhibition of human MDA-MB-361 cells at 1 uM after 96 hrs by CellTiter assay; assay type: functional, cell-based
SK-OV-3 [2] = assay: Inhibition of cell proliferation of human SKOV3 cells at 1 uM by CellTiter assay; assay type: functional, cell-based; conditions: TDE = time-dependent effect
HT-29 [3] = assay: Inhibition of cell proliferation of human HT-29 cells at 1 uM after 96 to 120 hrs by CellTiter assay; assay type: functional
MDA-MB-468 [4] = assay: Inhibition of cell proliferation of human MDA-MB-468 cells at 1 uM after 96 to 120 hrs by CellTiter assay; assay type: functional
HT-29 [5] = assay: Growth inhibition of human HT-29 cells at 1 uM after 96 hrs by CellTiter assay; assay type: functional, cell-based
MDA-MB-468 [6] = assay: Inhibition of cell proliferation of human MDA-MB-468 cells at 1 uM by CellTiter assay; assay type: functional, cell-based; conditions: TDE = time-dependent effect
HT-29 [7] = assay: Inhibition of cell proliferation of human HT-29 cells at 1 uM by CellTiter assay; assay type: functional, cell-based; conditions: TDE = time-dependent effect
MDA-MB-468 [8] = assay: Growth inhibition of human MDA-MB-468 cells at 1 uM after 96 hrs by CellTiter assay; assay type: functional, cell-based
MDA-MB-361 [9] = assay: Inhibition of cell proliferation of human MDA-MB-361 cells at 1 uM by CellTiter assay; assay type: functional, cell-based; conditions: TDE = time-dependent effect
CCRF-CEM [10] = assay: Inhibition of cell proliferation of human CCRF-CEM cells at 1 uM by CellTiter assay; assay type: functional, cell-based; conditions: TDE = time-dependent effect
CCRF-CEM [11] = assay: Inhibition of cell proliferation of human CCRF-CEM cells at 1 uM after 96 to 120 hrs by CellTiter assay; assay type: functional
CCRF-CEM [12] = assay: Growth inhibition of human CCRF-CEM cells at 1 uM after 96 hrs by CellTiter assay; assay type: functional, cell-based
MDA-MB-361 [13] = assay: Inhibition of cell proliferation of human MDA-MB-361 cells at 1 uM after 96 to 120 hrs by CellTiter assay; assay type: functional
CCRF-CEM [14] = assay: Inhibition of cell proliferation of human CCRF-CEM cells after 96 hrs by CellTiter assay; assay type: functional, cell-based
SK-OV-3 [15] = assay: Inhibition of cell proliferation of human SKOV3 cells at 1 uM after 96 to 120 hrs by CellTiter assay; assay type: functional
SK-OV-3 [16] = assay: Growth inhibition of human SKOV3 cells at 1 uM after 96 hrs by CellTiter assay; assay type: functional, cell-based
[17] = Half life in fetal bovine serum at 1 mM by HPLC analysis; assay type: ADME, cell-free, Bos taurus; conditions: cattle
Procedure, shortened: (§1)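 Compound (50 μL of 1 mM DMSO stock) incubated in 1 mL of 100% FBS or PBS pH 7.0 at 37 °C with shaking; aliquots taken from 10 min to 96 h, diluted with water, analysed by HPLC at 490 nm; peak areas give % remaining and % released Dox.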

[18] = Drug metabolism in human CCRF-CEM cells assessed as compound hydrolysis at 1 uM after 12 hrs by HPLC analysis; assay type: ADME, cell-based; conditions: read-out: Drug metabolism
Procedure, shortened: (§2)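 CCRF-CEM cells grown in serum-free RPMI, exposed to 1 μM compound 4 h at 37 °C, then moved to drug-free serum-free RPMI for set times; pellets washed with ice-cold PBS, extracted with methanol/chloroform/isopropanol (4:3:1), filtered; parent and released Dox quantified by HPLC at 490 nm.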

[19] = Chemical stability of the compound in pH 8, reaction buffer containing Tris-HCl, NaCl, MgCl2, dithiothreitol and ATP; assay type: physicochemical
Procedure, shortened: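 Compound held in Topo II reaction buffer (Tris-HCl 50 mM pH 8.0, NaCl 150 mM, MgCl2 10 mM, DTT 0.5 mM, ATP 2 mM) without enzyme; hydrolysis followed by HPLC.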

SK-OV-3 [20] = assay: Cytotoxicity against human SKOV3 cells at > = 100 nM after 72 hrs by MTT assay; assay type: functional, cell-based
Procedure, shortened: (§3)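 SK-OV-3 cells plated overnight at 5000 cells/well; exposed to compound (up to 10 μM), then medium replaced with drug-free medium for 72 h; MTT added 2 h, formazan read at 490 nm; % cytotoxicity = (OD untreated − OD treated)/OD untreated × 100.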

SK-OV-3 [21] = assay: Cytotoxicity against human SKOV3 cells at 10 uM incubated for 1 hr followed by incubation in compound-free medium for 72 hrs by MTT assay; assay type: functional; procedure, shortened: as §3
[22] = Drug metabolism in human CCRF-CEM cells assessed as compound hydrolysis at 1 uM after 48 hrs by HPLC analysis; assay type: ADME, cell-based; conditions: read-out: Drug metabolism; procedure, shortened: as §2
[23] = molecular target: DNA topoisomerase 2-alpha (Homo sapiens) (UniProt P11388); assay: Inhibition of topoisomerase 2-mediated KDNA decatenation at 15 to 20 uM after 30 mins by gel electrophoretic analysis
Sequence of DNA topoisomerase 2-alpha (Homo sapiens) (P11388 whole entry): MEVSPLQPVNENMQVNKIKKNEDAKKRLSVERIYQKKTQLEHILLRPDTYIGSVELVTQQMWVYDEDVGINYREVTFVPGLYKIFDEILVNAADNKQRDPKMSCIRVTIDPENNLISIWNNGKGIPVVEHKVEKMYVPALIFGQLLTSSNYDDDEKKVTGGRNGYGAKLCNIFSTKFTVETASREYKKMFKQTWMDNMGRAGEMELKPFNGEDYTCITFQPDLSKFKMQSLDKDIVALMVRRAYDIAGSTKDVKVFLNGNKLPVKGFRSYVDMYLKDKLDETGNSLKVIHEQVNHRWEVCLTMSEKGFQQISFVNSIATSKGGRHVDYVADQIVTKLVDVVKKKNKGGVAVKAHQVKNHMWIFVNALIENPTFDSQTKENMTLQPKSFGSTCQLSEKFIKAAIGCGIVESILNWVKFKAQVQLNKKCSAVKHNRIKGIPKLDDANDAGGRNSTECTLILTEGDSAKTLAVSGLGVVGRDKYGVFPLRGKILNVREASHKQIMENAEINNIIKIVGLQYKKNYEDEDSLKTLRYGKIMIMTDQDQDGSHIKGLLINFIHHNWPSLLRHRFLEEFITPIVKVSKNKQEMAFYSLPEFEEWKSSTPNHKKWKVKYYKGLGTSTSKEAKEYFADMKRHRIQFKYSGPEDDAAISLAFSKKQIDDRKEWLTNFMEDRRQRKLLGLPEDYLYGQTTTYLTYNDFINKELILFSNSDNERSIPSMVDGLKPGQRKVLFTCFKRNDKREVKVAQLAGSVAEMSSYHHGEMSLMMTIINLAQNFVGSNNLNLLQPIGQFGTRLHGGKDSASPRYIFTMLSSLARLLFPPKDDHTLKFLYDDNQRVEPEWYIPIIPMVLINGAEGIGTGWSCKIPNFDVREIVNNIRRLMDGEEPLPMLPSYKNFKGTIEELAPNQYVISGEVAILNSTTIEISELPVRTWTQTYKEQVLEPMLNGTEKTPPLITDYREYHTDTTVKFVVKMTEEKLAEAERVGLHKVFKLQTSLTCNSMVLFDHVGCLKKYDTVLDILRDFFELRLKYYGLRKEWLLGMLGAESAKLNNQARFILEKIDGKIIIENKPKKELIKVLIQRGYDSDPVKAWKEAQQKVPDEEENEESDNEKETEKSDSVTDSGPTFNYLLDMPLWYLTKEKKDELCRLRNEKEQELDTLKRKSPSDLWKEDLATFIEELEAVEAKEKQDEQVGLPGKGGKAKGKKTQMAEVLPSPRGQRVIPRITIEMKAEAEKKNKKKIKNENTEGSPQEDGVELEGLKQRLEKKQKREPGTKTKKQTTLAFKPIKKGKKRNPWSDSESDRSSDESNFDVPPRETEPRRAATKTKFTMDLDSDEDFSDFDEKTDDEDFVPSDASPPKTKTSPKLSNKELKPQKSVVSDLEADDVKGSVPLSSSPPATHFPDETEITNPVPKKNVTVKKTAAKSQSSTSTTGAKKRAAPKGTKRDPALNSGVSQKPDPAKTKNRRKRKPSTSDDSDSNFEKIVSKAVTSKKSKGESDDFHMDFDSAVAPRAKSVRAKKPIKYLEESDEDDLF
Procedure, shortened: (§4)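 Eukaryotic Topo II decatenation of kDNA (0.1 μg) in Tris-HCl 50 mM pH 8.0, NaCl 150 mM, MgCl2 10 mM, DTT 0.5 mM, ATP 2 mM with compound at 1–25 μM final, 30 min at 37 °C; stopped with sarkosyl buffer; products resolved on 1% agarose with ethidium bromide.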

MDA-MB-468 [24] = assay: Inhibition of cell proliferation of human MDA-MB-468 cells at 1 uM after 120 hrs by CellTiter assay; assay type: functional; conditions: MDA-MB-468, 120 h
[25] = Drug uptake in doxorubicin-resistant human SKOV3 cell cytoplasm at 5 uM after 1 hr by confocal microscopic analysis; assay type: ADME, cell-based; conditions: sk-ov-3, 1 h
Procedure, shortened: (§5)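 Coverslip-grown SK-OV-3 cells (seeded overnight, EMEM) treated with 5 μM compound in opti-MEM for 1 h at 37 °C, PBS-washed three times, mounted and imaged by laser scanning confocal microscopy using rhodamine and phase contrast channels for Dox fluorescence.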

[26] = Drug metabolism in fetal bovine serum assessed as compound hydrolysis at 1 uM after 48 hrs by HPLC analysis
SK-OV-3 [27] = assay: Cytotoxicity against human SKOV3 cells at 5 to 10 uM by MTT assay relative to doxorubicin; assay type: functional; procedure, shortened: as §3
Serum = assay: Binding affinity to serum proteins in fetal bovine serum at 1 mM; assay type: ADME, cell-free, Bos taurus; conditions: cattle, 1000 µM
SK-OV-3 [28] = assay: Cellular uptake in doxorubicin-resistant human SKOV3 cells at 5 uM after 30 mins by FACS analysis relative to doxorubicin; assay type: ADME, cell-based; conditions: sk-ov-3, 0.5 h
Procedure, shortened: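 SK-OV-3 cells plated overnight in EMEM (2 × 10^5 cells/well); compound 5 μM added in opti-MEM, 30 min at 37 °C; cells trypsinized, PBS-washed, analysed by flow cytometry on FL2 channel; mean fluorescence of 10000 cells; triplicate.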

[29] = Cellular uptake in doxorubicin-resistant human SKOV3 cells at 5 uM incubated for 1 hr followed by incubation with fresh media for 24 hrs measured by confocal microscopic analysis; assay type: ADME, cell-based, Cytoplasm; conditions: sk-ov-3, 1 h
Procedure, shortened: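 SK-OV-3 cells seeded overnight on coverslips in EMEM, exposed to 5 μM compound in opti-MEM for 1 h at 37 °C, washed, then kept in fresh serum-containing medium 24 h; PBS-washed and imaged by laser scanning confocal microscopy, rhodamine and phase contrast channels.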

CCRF-CEM [30] = assay: Drug metabolism in human CCRF-CEM cells assessed as doxorubicin formation at 1 uM by HPLC analysis; assay type: ADME, cell-based; conditions: TDE = time-dependent effect; procedure, shortened: as §2
[31] = Drug metabolism in fetal bovine serum assessed as compound hydrolysis at 1 uM after 12 hrs by HPLC analysis
[32] = Half life in PBS at 1 mM by HPLC analysis; assay type: physicochemical; procedure, shortened: as §1
[33] = Drug uptake in doxorubicin-resistant human SKOV3 cell nucleus at 5 uM after 1 hr by confocal microscopic analysis; assay type: ADME, cell-based; conditions: sk-ov-3, 1 h; procedure, shortened: as §5
SK-OV-3 [34] = assay: Cytotoxicity against human SKOV3 cells at 10 uM incubated for 2 hrs followed by incubation in compound-free medium for 72 hrs by MTT assay; assay type: functional; procedure, shortened: as §3
[35] = molecular target: DNA topoisomerase 2-alpha (Homo sapiens) (UniProt P11388); conditions: 5 uM
SK-OV-3 [36] = assay: Cytotoxicity against human SKOV3 cells after 48 hrs; assay type: functional, cell-based; conditions: SK-OV-3, 48 h
[37] = molecular target: DNA topoisomerase 2-alpha (Homo sapiens) (UniProt P11388); assay: Inhibition of topoisomerase 2-mediated KDNA decatenation at 25 uM after 30 mins by gel electrophoretic analysis; procedure, shortened: as §4

Row | SMILES | growth inhibition (GI) (MDA-MB-361 [1]) | inhibition (SK-OV-3 [2]) | inhibition at 1 µM (HT-29 [3]) [%] | inhibition at 1 µM (MDA-MB-468 [4]) [%] | growth inhibition (GI) (HT-29 [5]) | inhibition (MDA-MB-468 [6]) | inhibition (HT-29 [7]) | growth inhibition (GI) (MDA-MB-468 [8]) | inhibition (MDA-MB-361 [9]) | inhibition (CCRF-CEM [10]) | inhibition at 1 µM (CCRF-CEM [11]) [%] | growth inhibition (GI) (CCRF-CEM [12]) | inhibition at 1 µM (MDA-MB-361 [13]) [%] | IC50 (CCRF-CEM [14]) [nM] | inhibition at 1 µM (SK-OV-3 [15]) [%] | growth inhibition (GI) (SK-OV-3 [16]) | other results
1 | COc1cccc2c1C(=O)c1c(O)c3c(c(O)c1C2=O)C[C@@](O)(C(=O)COC(=O)CCC(=O)O)C[C@@H]3O[C@H]1C[C@H](N)[C@H](O)[C@H](C)O1 | Active | tde | 60 | 49 | Active | tde | tde | Active | tde | tde | 69 | Active | 66 | 75 | 54 | Active | 
2 | CCCCCCCCCCCCCCOC(=O)CCC(=O)OCC(=O)[C@]1(O)Cc2c(O)c3c(c(O)c2[C@@H](O[C@H]2C[C@H](N)[C@H](O)[C@H](C)O2)C1)C(=O)c1c(OC)cccc1C3=O | Active | tde | 60 | 49 | Active | tde | tde | Active | tde | tde | 69 | Active | 66 | 75 | 54 | Active | 
3 | CCCCCCCCCCCCNC(=O)CCC(=O)OCC(=O)[C@]1(O)Cc2c(O)c3c(c(O)c2[C@@H](O[C@H]2C[C@H](N)[C@H](O)[C@H](C)O2)C1)C(=O)c1c(OC)cccc1C3=O | Active | tde | 60 | 49 | Active | tde | tde | Active | tde | tde | 69 | Active | 66 | 75 | 54 | Active | 
4 | CCCCCCCCCCCCCCNC(=O)CCC(=O)OCC(=O)[C@]1(O)Cc2c(O)c3c(c(O)c2[C@@H](O[C@H]2C[C@H](N)[C@H](O)[C@H](C)O2)C1)C(=O)c1c(OC)cccc1C3=O | Active | tde | 60 | 49 | Active | tde | tde | Active | tde | tde | 69 | Active | 66 | 77 | 54 | Active | half-life at 1000 µM [17]: 8.3 h; metabolised at 12 h, 1 µM [18]: > 75%; Stability [19]: Stable; Activity (SK-OV-3 [20]): Active; Activity (SK-OV-3 [21]): 67.1%; metabolised at 48 h, 1 µM [22]: 98%; inhibition [23]: Active; inhibition at 1 µM (MDA-MB-468 [24]): 70.2%; Drug uptake [25]: Active; metabolised at 48 h, 1 µM [26]: 30%; fold change (FC) (SK-OV-3 [27]): 1.4; PB (Serum): Not Active; fold change (FC) (SK-OV-3 [28]): 3; Drug uptake [29]: Active; Drug metabolism (CCRF-CEM [30]): tde; metabolised at 12 h, 1 µM [31]: 20%; half-life at 1000 µM [32]: 19.3 h
5 | CCCCCCCCCCCCCCCCNC(=O)CCC(=O)OCC(=O)[C@]1(O)Cc2c(O)c3c(c(O)c2[C@@H](O[C@H]2C[C@H](N)[C@H](O)[C@H](C)O2)C1)C(=O)c1c(OC)cccc1C3=O | Active | tde | 60 | 49 | Active | tde | tde | Active | tde | tde | 69 | Active | 66 | 75 | 54 | Active | 
6 | CCCCCCCCCCNC(=O)CCC(=O)OCC(=O)[C@]1(O)Cc2c(O)c3c(c(O)c2[C@@H](O[C@H]2C[C@H](N)[C@H](O)[C@H](C)O2)C1)C(=O)c1c(OC)cccc1C3=O | Active | tde | 60 | 49 | Active | tde | tde | Active | tde | tde | 69 | Active | 66 | 75 | 54 | Active | 
7 | COc1cccc2c1C(=O)c1c(O)c3c(c(O)c1C2=O)C[C@@](O)(C(=O)CO)C[C@@H]3O[C@H]1C[C@H](N)[C@H](O)[C@H](C)O1 [DOXORUBICIN] |  |  |  |  |  |  |  |  |  |  |  |  |  | 45 |  |  | Drug uptake [33]: Active; Activity (SK-OV-3 [34]): 51.5%; inhibition at 1 µM (MDA-MB-468 [24]): 69.1%; inhibition [35]: Active; Drug uptake [29]: Not Active; IC50 (SK-OV-3 [36]): 5000 nM
8 | CCCCCCCCCCCCCCCC(=O)N[C@H]1C[C@H](O[C@H]2C[C@](O)(C(=O)CO)Cc3c(O)c4c(c(O)c32)C(=O)c2c(OC)cccc2C4=O)O[C@@H](C)[C@H]1O |  |  |  |  |  |  |  |  |  |  |  |  |  |  |  |  | inhibition [37]: inactive

— ChEMBL document CHEMBL2021810, “Synthesis, anticancer activities, and cellular uptake studies of lipophilic derivatives of doxorubicin succinate” (J Med Chem, 2012)
